Assay results reported in ChEMBL document CHEMBL3860043, “Non-Acidic Free Fatty Acid Receptor 4 Agonists with Antidiabetic Activity” (J Med Chem, 2016).
Values after ≈ are worked out from the molar mass of the structure shown. Each block holds one molecule with its values, some of them ahead of it.

Columns and labels:
[1] = biological target: T1, Free fatty acid receptor 4 (Homo sapiens, UniProt Q5NUL3); assay: Agonist activity at C-terminal YFP-tagged human FFA4 expressed in HEK293 cells in presence of coelentrazine h by BRET based beta-arrestin-2 interaction assay; format: cell-based
T1 sequence (Q5NUL3 whole entry): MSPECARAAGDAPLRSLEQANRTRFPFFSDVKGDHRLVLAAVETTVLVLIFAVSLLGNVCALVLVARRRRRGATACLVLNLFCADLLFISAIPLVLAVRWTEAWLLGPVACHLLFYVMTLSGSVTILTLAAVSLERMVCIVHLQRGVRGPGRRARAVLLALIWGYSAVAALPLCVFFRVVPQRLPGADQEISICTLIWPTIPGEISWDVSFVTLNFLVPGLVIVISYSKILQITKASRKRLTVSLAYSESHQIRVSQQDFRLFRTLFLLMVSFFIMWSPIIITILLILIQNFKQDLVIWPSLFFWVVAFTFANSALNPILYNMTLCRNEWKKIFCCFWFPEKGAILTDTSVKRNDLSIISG
In short: (§1)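 HEK293 cells co-transfected with C-terminal eYFP-fused human FFA4 and β-arrestin-2–Renilla luciferase; plated 24 h post-transfection, used 24 h later. After an HBSS wash, coelenterazine h (2.5 µM) for 15 min, with ligands present for the final 5 min, 37 °C. BRET taken as the 535/475 nm emission ratio. Efficacy relative to 100 µM reference agonist. Three-parameter sigmoidal fits; mean ± S.E. of 2-4 independent experiments.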

[2] = biological target: T2, Free fatty acid receptor 4 (Homo sapiens) (UniProt Q5NUL3); assay: Agonist activity at C-terminal YFP-tagged human FFA4 expressed in HEK293 cells in presence of coelentrazine h by BRET based beta-arrestin-2 interaction assay relative to 100 uM […]; format: cell-based; in short: as §1
T2 sequence (whole entry): T1 sequence (Q5NUL3 whole entry)

[3] = biological target: T3, Free fatty acid receptor 1 (Homo sapiens, UniProt O14842); assay: Antagonist activity against human FFA1 expressed in human Flp-In T-REx293 cells assessed as as reduction in TUG424-induced response by Fura2-AM dye based calcium mobilization assay; format: functional, cell-based
T3 sequence (O14842 whole entry): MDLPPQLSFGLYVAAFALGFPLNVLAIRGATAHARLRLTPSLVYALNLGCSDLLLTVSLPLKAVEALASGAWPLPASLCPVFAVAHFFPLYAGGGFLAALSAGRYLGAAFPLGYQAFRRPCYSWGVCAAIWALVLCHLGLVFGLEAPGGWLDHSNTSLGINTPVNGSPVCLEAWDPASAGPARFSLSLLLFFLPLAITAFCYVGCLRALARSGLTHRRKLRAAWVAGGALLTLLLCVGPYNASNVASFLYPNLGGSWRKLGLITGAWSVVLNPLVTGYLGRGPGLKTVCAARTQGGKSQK
In short: (§2)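 Flp-In T-REx 293 cells with inducible human FFA1, seeded at 50000 cells/well and induced with 100 ng/ml doxycycline after 3-4 h adherence. Next day loaded with Fura2-AM for 45 min, washed, then preincubated 15 min in HBSS with test ligand before 300 nM agonist challenge. Fura2 340:380 ratio change read at 510 nm emission. Inhibition expressed as % reduction of the agonist response.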

[4] = biological target: T3, Free fatty acid receptor 1; assay: Antagonist activity against human FFA1 expressed in human Flp-In T-REx293 cells assessed as as reduction in 300 nM TUG424-induced response by Fura2-AM dye based calcium mobilization assay relative to untreated control; format: functional, cell-based; in short: as §2
[5] = biological target: T2, Free fatty acid receptor 4 (Homo sapiens); assay: Agonist activity at human FFA4 expressed in human Flp-In T-REx293 cells by Fura2-AM dye based calcium mobilization assay relative to 100 uM […]; format: functional, cell-based
In short: (§3)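 Flp-In T-REx 293 cells with doxycycline-inducible human FFA4 seeded at 50000 cells/well and induced overnight with 100 ng/ml doxycycline. Loaded with Fura2-AM for 45 min, washed three times in HBSS, equilibrated 15 min, then ligand added. Emission at 510 nm with 340/380 nm excitation; response is the change in 340:380 ratio. Efficacy relative to 100 µM reference agonist; 2-4 independent experiments, sigmoidal fits.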

[6] = biological target: T1, Free fatty acid receptor 4; assay: Agonist activity at human FFA4 expressed in human Flp-In T-REx293 cells by Fura2-AM dye based calcium mobilization assay; format: functional, cell-based; in short: as §3
[7] = biological target: T4, Free fatty acid receptor 4 (Mus musculus, UniProt Q7TMA4); assay: Agonist activity mouse FFA4 by Gq-dependent calcium mobilization assay; format: functional
T4 sequence (Q7TMA4 whole entry): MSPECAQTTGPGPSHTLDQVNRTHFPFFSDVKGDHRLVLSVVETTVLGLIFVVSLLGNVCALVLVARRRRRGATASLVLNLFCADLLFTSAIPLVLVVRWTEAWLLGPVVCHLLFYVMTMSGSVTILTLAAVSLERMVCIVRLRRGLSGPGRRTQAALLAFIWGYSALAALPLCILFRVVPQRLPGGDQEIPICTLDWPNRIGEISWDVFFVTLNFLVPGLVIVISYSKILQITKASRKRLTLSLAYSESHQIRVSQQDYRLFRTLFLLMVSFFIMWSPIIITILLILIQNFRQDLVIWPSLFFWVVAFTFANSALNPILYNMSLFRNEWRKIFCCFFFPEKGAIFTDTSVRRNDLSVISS

[8] = Solubility in FaSSIF solution; format: physicochemical
[9] = biological target: T3, Free fatty acid receptor 1; assay: Antagonist activity against human FFA1 expressed in human Flp-In T-REx293 cells assessed as as reduction in TUG770-induced response by Fura2-AM dye based calcium mobilization assay; format: functional, cell-based
In short: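 Antagonism measured in FFA1 Ca2+ mobilization with 20 nM TUG-770 as the stimulating agonist. Test ligand preincubated 15 min in HBSS before agonist addition. Read-out is the change in Fura2 340:380 ratio at 510 nm emission.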

[10] = Solubility in PBS buffer; format: physicochemical

EC50 ([1]; read-out: pEC50 (converted)): 16.6 µM | Emax [2]: 39%
SMILES: O=S(=O)(Nc1cc(F)cc(Oc2cccnc2)c1)c1ccc(F)cc1

EC50 ([1]; read-out: pEC50 (converted)): 5.01 µM | Emax [2]: 45%
SMILES: O=C1c2ccccc2C(=O)N1c1cc(F)cc(Oc2cccnc2)c1

EC50 ([1]; read-out: pEC50 (converted)): 5.37 µM | Emax [2]: 76% | IC50 [3]: 8.13 µM | Imax [4]: 68%
SMILES: CCCCc1ccc(NS(=O)(=O)c2ccc(F)cc2)cc1

EC50 ([1]; read-out: pEC50 (converted)): 0.49 µM | Emax [2]: 82%
SMILES: COc1ccc(S(=O)(=O)Nc2c(C)cc(C)cc2C)cc1

IC50 [3]: 10 µM | Imax [4]: 100%
SMILES: Cc1ccc(S(=O)(=O)Nc2ccc(Oc3ccccc3)cc2)cc1

Emax [5]: 14% | EC50 ([1]; read-out: pEC50 (converted)): 2.63 µM | Emax [2]: 87% | EC50 [6]: 4.47 µM | IC50 [3]: 25.1 µM | Imax [4]: 51%
SMILES: Cc1cccc(Oc2cc(F)cc(N3Cc4ccccc4S3(=O)=O)c2)c1

Second part, the molecule before the results:

SMILES: N#CCc1cccc(Oc2cc(F)cc(N3Cc4ccccc4S3(=O)=O)c2)c1
EC50 ([1]; read-out: pEC50 (converted)): 5.25 µM | Emax [2]: 57% | IC50 [3]: 20 µM | Imax [4]: 44%

SMILES: O=S1(=O)c2ccccc2CN1c1cc(F)cc(OCc2ccccc2)c1
EC50 ([1]; read-out: pEC50 (converted)): > 100 µM | IC50 [3]: 2.45 µM | Imax [4]: 36%

SMILES: O=S1(=O)c2ccccc2CN1c1cccc(Oc2ccccn2)c1
Emax [5]: 93% | EC50 ([1]; read-out: pEC50 (converted)): 1.55 µM | Emax [2]: 102% | EC50 [6]: 1.02 µM | IC50 [3]: > 100 µM

SMILES: O=S1(=O)c2ccccc2CN1c1cc(Cl)cc(Oc2ccccn2)c1
Emax [5]: 78% | EC50 [7]: 0.0724 µM | EC50 ([1]; read-out: EC50): 0.04 µM | EC50 ([1]; read-out: pEC50 (converted)): 0.138 µM | solubility [8]: 0.9 µM (≈ 0.336 µg/mL) | Emax [2]: 113% | IC50 [9]: > 100 µM | EC50 [6]: 0.0389 µM | solubility [10]: 0.1 µM (≈ 0.0373 µg/mL)

SMILES: N#Cc1ccccc1Oc1cc(F)cc(N2Cc3ccccc3S2(=O)=O)c1
EC50 ([1]; read-out: pEC50 (converted)): 16.2 µM | Emax [2]: 76% | IC50 [3]: > 100 µM
